Laboratory results: ChEMBL document CHEMBL1649117, “GRL-02031, a novel nonpeptidic protease inhibitor (PI) containing a stereochemically defined fused cyclopentanyltetrahydrofuran potent against multi-PI-resistant human immunodeficiency virus type 1 in vitro” (Antimicrob Agents Chemother, 2009)

Columns and labels:
[1] = test system: Human immunodeficiency virus 1; experiment: Ratio of EC50 for HIV1 NL4-3 harboring M46I/V82F/I84V amino acid substitution in protease encoding region to EC50 for HIV1 NL4-3; assay type: functional
Procedure, shortened: (§1)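 MT-4 cells (10^5/ml) infected with 100 TCID50s of PI-selected HIV-1NL4-3 variants or the parental strain, with or without serial drug concentrations, at 37°C. Day 7 supernatant p24 Gag measured by chemiluminescent enzyme immunoassay. […] Triplicate. Ratio is variant EC50 over wild-type EC50.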

[2] = test system: Human immunodeficiency virus 1; experiment: Antiviral activity against HIV1 NL4-3 harboring L23I/K43I/M46I/I50L/G51A/A71V amino acid substitution in protease encoding region infected in human MT4 cells assessed as inhibition of p24 Gag protein production selected at 1 uM of atazanavir by ELISA; assay type: functional, organism-based; settings: Human immunodeficiency virus 1, NL4-3, MT4
Procedure, shortened: (§2)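 HIV-1NL4-3 (500 TCID50s) was passaged in MT-4 cells, starting at 0.01–0.03 µM PI and raising the drug generally two- to threefold as virus propagated. Cell-free passage used day-7 supernatants. Variants were then tested in MT-4 cells (10^5/ml) with 100 TCID50s, with or without drug, at 37°C. Day-7 p24 Gag was read by chemiluminescent immunoassay; EC50 vs drug-free control; triplicate.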

[3] = test system: Human immunodeficiency virus 1; experiment: Ratio of EC50 for HIV1 G harboring L10I/V11I/T12E/I15V/L19I/R41K/M46L/L63P/A71T/V82A/L90M in protease encoding region to EC50 for HIV1 ERS104pre; assay type: functional
[4] = test system: Human immunodeficiency virus 1; experiment: Ratio of EC50 for HIV1 TM harboring L10I/K14R/R41K/M46L/I54V/L63P/A71V/V82A/L90M/I93L in protease encoding region to EC50 for HIV1 ERS104pre; assay type: functional
Procedure, shortened: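 PHA-stimulated PBMs (10^6/ml) infected with 50 TCID50s of primary HIV-1 isolate and cultured with 10-fold serial drug dilutions. Day 7 supernatant p24 Gag measured by chemiluminescent enzyme immunoassay. […] Triplicate. Ratio is resistant isolate EC50 over reference isolate EC50.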

[5] = test system: Human immunodeficiency virus 1; experiment: Antiviral activity against HIV1 A harboring L10I/I15V/E35D/N37E/K45R/I54V/L63P/A71V/V82T/L90M/I93L/C95F in protease encoding region infected in human PHA-PBC assessed as inhibition of p24 Gag protein production by ELISA; assay type: functional, organism-based; settings: Human immunodeficiency virus 1, A
Procedure, shortened: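 Phytohemagglutinin-stimulated PBMs (10^6/ml) infected with 50 TCID50s of each primary isolate, cultured with or without drug in 10-fold serial dilutions. On day 7, supernatant p24 Gag was measured by automated chemiluminescent enzyme immunoassay. Triplicate.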

[6] = test system: Human immunodeficiency virus 1; experiment: Ratio of EC50 for HIV1 NL4-3 harboring L10F/D30N/K45I/A71V/T74S amino acid substitution in protease encoding region to EC50 for HIV1 NL4-3; assay type: functional
[7] = test system: Human immunodeficiency virus 1; experiment: Antiviral activity against HIV1 NL4-3 harboring L10F/L24I/M46I/L63P/A71V/G73S/V82T amino acid substitution in protease encoding region infected in human MT4 cells assessed as inhibition of p24 Gag protein production selected at 5 uM of indinavir by ELISA; assay type: functional, organism-based; settings: Human immunodeficiency virus 1, NL4-3, MT4; procedure, shortened: as §2
[8] = test system: Human immunodeficiency virus 1; experiment: Ratio of EC50 for HIV1 NL4-3 harboring L10F/V32I/M46I/I54M//A71V/I84V amino acid substitution in protease encoding region to EC50 for HIV1 NL4-3; assay type: functional; procedure, shortened: as §1
[9] = test system: Human immunodeficiency virus 1; experiment: Ratio of EC50 for HIV1 NL4-3 harboring L10F/L24I/M46I/L63P/A71V/G73S/V82T amino acid substitution in protease encoding region to EC50 for HIV1 NL4-3; assay type: functional; procedure, shortened: as §1
[10] = test system: Human immunodeficiency virus 1; experiment: Antiviral activity against HIV1 MM harboring L10I/K43T/M46L/I54V/L63P/A71V/V82A/L90M/Q92K in protease encoding region infected in human PHA-PBC assessed as inhibition of p24 Gag protein production by ELISA; assay type: functional, organism-based; settings: Human immunodeficiency virus 1, MM
Procedure, shortened: (§3)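 Phytohemagglutinin-stimulated PBMs (10^6/ml) infected with 50 TCID50s of each primary isolate, cultured with or without drug in 10-fold serial dilutions. On day 7, supernatant p24 Gag was measured by automated chemiluminescent enzyme immunoassay. […] Triplicate.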

[11] = test system: Human immunodeficiency virus 1; experiment: Antiviral activity against HIV1 NL4-3 harboring L10F/D30N/K45I/A71V/T74S amino acid substitution in protease encoding region infected in human MT4 cells assessed as inhibition of p24 Gag protein production selected at 5 uM of nelfinavir by ELISA; assay type: functional, organism-based; settings: Human immunodeficiency virus 1, NL4-3, MT4; procedure, shortened: as §2
[12] = test system: Human immunodeficiency virus 1; experiment: Antiviral activity against HIV1 TM harboring L10I/K14R/R41K/M46L/I54V/L63P/A71V/V82A/L90M/I93L in protease encoding region infected in human PHA-PBC assessed as inhibition of p24 Gag protein production by ELISA; assay type: functional, organism-based; settings: Human immunodeficiency virus 1, TM; procedure, shortened: as §3
[13] = test system: Human immunodeficiency virus 1; experiment: Ratio of EC50 for HIV1 JSL harboring L10I/L24I/L33F/E35D/M36I/N37S/M46L/I54V/R57K/I62V/L63P/A71V/G73S/82A in protease encoding region to EC50 for HIV1 ERS104pre; assay type: functional
[14] = Selectivity index, ratio of CC50 for human MT2 cells to EC50 for HIV1 LAI; assay type: toxicity, cell-based; settings: read-out: Selectivity Index
[15] = test system: Human immunodeficiency virus 1; experiment: Ratio of EC50 for HIV1 NL4-3 harboring V82I mutation in protease encoding region infected in human […] cells to EC50 for HIV1 NL4-3 infected in human MT4 cells; assay type: functional
[16] = test system: Human immunodeficiency virus 1; experiment: Antiviral activity against HIV1 NL4-3 harboring M46I mutation in protease encoding region infected in human […] cells assessed as inhibition of p24 Gag protein production by ELISA; assay type: functional, organism-based; settings: Human immunodeficiency virus 1, NL4-3
Procedure, shortened: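 Protease PCR fragments (ApaI/SmaI) were cloned into pHIV-1NLSma, and virions were harvested from transfected 293T cells over 48 h. MT-4 target cells (10^5/ml) were infected with 100 TCID50s, with or without drug, at 37°C. Day-7 supernatant p24 Gag was read by chemiluminescent enzyme immunoassay.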

[17] = test system: Human immunodeficiency virus 1; experiment: Ratio of EC50 for amprenavir to compound against HIV1 NL4-3 harboring I47V mutation in protease encoding region infected in human […] cells; assay type: functional
[18] = test system: Human immunodeficiency virus 1; experiment: Ratio of EC50 for nelfinavir to compound against HIV1 NL4-3 harboring D30N mutation in protease encoding region infected in human […] cells; assay type: functional
[19] = test system: Human immunodeficiency virus 1; experiment: Ratio of EC50 for HIV1 NL4-3 harboring M46I/I47V mutation in protease encoding region infected in human […] cells to EC50 for HIV1 NL4-3 infected in human MT4 cells; assay type: functional
[20] = test system: Human immunodeficiency virus 1; experiment: Antiviral activity against HIV1 NL4-3 infected in human MT4 cells assessed as inhibition of p24 gag protein production by ELISA; assay type: functional, organism-based; settings: Human immunodeficiency virus 1, NL4-3, MT4
Procedure, shortened: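 MT-4 cells (10^5/ml) were infected with 100 TCID50s of HIV-1 and cultured at 37°C with or without various drug concentrations. On day 7, supernatant p24 Gag was measured by automated chemiluminescent enzyme immunoassay. […] Assays were run in triplicate.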

Structure (SMILES)	Ratio EC50 [1]	EC50 [2] [nM]	Ratio EC50 [3]	Ratio EC50 [4]	EC50 [5] [nM]	Ratio EC50 [6]	EC50 [7] [nM]	Ratio EC50 [8]	Ratio EC50 [9]	EC50 [10] [nM]	EC50 [11] [nM]	EC50 [12] [nM]	Ratio EC50 [13]	selectivity ratio [14]	Ratio EC50 [15]	EC50 [16] [nM]	Ratio EC50 [17]	Ratio EC50 [18]	Ratio EC50 [19]	EC50 [20] [nM]
Cc1c(O)cccc1C(=O)N[C@@H](CSc1ccccc1)[C@H](O)CN1C[C@H]2CCCC[C@H]2C[C@H]1C(=O)NC(C)(C)C	13	210	14	>63	330	>56	650	10	36	> 1000	> 1000	> 1000	>63							
COc1ccc(S(=O)(=O)N(C[C@@H]2CCC(=O)N2)C[C@@H](O)[C@H](Cc2ccccc2)NC(=O)O[C@@H]2C[C@@H]3CCO[C@@H]3C2)cc1	3	33	1	1	14	2	47	2	2	41	36	26	2	> 3600	1.5	28	1.2	5.6	3.2	23
CC(C)(C)NC(=O)[C@@H]1C[C@@H]2CCCC[C@@H]2CN1C[C@@H](O)[C@H](Cc1ccccc1)NC(=O)[C@H](CC(N)=O)NC(=O)c1ccc2ccccc2n1	1	34	3	30	100	4	22	2	3		28		36	710						8
CC(C)CN(C[C@@H](O)[C@H](Cc1ccccc1)NC(=O)O[C@H]1CCOC1)S(=O)(=O)c1ccc(N)cc1	15	180	9	14	160	3	260	>36	9	400	78		26	> 3000						28
CC(C)(C)NC(=O)[C@@H]1CN(Cc2cccnc2)CCN1C[C@@H](O)C[C@@H](Cc1ccccc1)C(=O)N[C@H]1c2ccccc2C[C@H]1O.O	21	330	16	>48	> 1000	19	> 1000	16	>71	> 1000	270	> 1000	>48	1600						14
